Article PMC3016151 (Investigational New Drugs, 2009)

Columns and labels:
[1] = test system: patients with advanced or metastatic solid tumors; assay: Telatinib-induced toxicity in phase I patients; format: in vivo, human
Procedure, shortened: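 Patients with advanced or metastatic solid tumours (ECOG ≤2) took test compound orally, od or bid, continuously (20 mg od to 1,500 mg bid). Adverse events were graded by NCI-CTC v3.0 over all treatment cycles. KDR and FLT4 SNPs were TaqMan-genotyped on a dynamic array using DNA from residual frozen blood. Toxicity was compared by two-sided chi-square (3×2 genotype; 2×2 carrier vs noncarrier).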

[2] = phase I and pharmacological study; cited from earlier work
[3] = test system: adenosine triphosphate binding cassette (ABC) B1 (ABCB1) transporter; conditions: in vitro studies; data on file at Bayer Pharmaceuticals Corporation; cited from earlier work
[4] = Pharmacokinetics of telatinib in phase I patients; format: in vivo, human; conditions: for Dose normalized AUC, mean: cycle 1 day 14, 150 mg tablets
[5] = all treatment cycles, 33 patients, all dose levels

CNC(=O)c1cc(COc2nnc(Nc3ccc(Cl)cc3)c3ccoc23)ccn1 [telatinib, Telatinib]
Grade 3–4 toxicity, number of patients ([1]; 33 patients): 3 patients | Hypertension (most frequently observed side-effect), number of patients ([1]; 33 patients, unrelated to dose): 7 n | Toxicity: any toxicity grade 1–4 all cycles, No (number of patients) ([1]; FLT4 1480A>G genotype AA): 7 | Toxicity: any toxicity grade 1–4 all cycles, Yes (number of patients) ([1]; FLT4 1480A>G genotype AA): 20 | Toxicity: any toxicity grade 1–4 all cycles, No (number of patients) ([1]; FLT4 1480A>G genotype AG): 3 | Toxicity: any toxicity grade 1–4 all cycles, Yes (number of patients) ([1]; FLT4 1480A>G genotype AG): 3 | Toxicity: any toxicity grade 1–4 all cycles, No (number of patients) ([1]; FLT4 2670C>G genotype CC): 6 | Toxicity: any toxicity grade 1–4 all cycles, Yes (number of patients) ([1]; FLT4 2670C>G genotype CC): 11 | Toxicity: any toxicity grade 1–4 all cycles, No (number of patients) ([1]; FLT4 2670C>G genotype CG): 3 | Toxicity: any toxicity grade 1–4 all cycles, Yes (number of patients) ([1]; FLT4 2670C>G genotype CG): 9 | Toxicity: any toxicity grade 1–4 all cycles, No (number of patients) ([1]; FLT4 2670C>G genotype GG): 1 | Toxicity: any toxicity grade 1–4 all cycles, Yes (number of patients) ([1]; FLT4 2670C>G genotype GG): 3 | Toxicity: any toxicity grade 1–4 all cycles, No (number of patients) ([1]; KDR 1192G>A genotype CC): 5 | Toxicity: any toxicity grade 1–4 all cycles, Yes (number of patients) ([1]; KDR 1192G>A genotype CC): 19 | Toxicity: any toxicity grade 1–4 all cycles, No (number of patients) ([1]; KDR 1192G>A genotype TC): 4 | Toxicity: any toxicity grade 1–4 all cycles, Yes (number of patients) ([1]; KDR 1192G>A genotype TC): 4 | Toxicity: any toxicity grade 1–4 all cycles, No (number of patients) ([1]; KDR 1192G>A genotype TT): 1 | Toxicity: any toxicity grade 1–4 all cycles, Yes (number of patients) ([1]; KDR 1192G>A genotype TT): 0 | Toxicity: any toxicity grade 1–4 all cycles, No (number of patients) ([1]; KDR 1719A>T genotype AA): 1 | Toxicity: any toxicity grade 1–4 all cycles, Yes (number of patients) ([1]; KDR 1719A>T genotype AA): 1 | Toxicity: any toxicity grade 1–4 all cycles, No (number of patients) ([1]; KDR 1719A>T genotype TA): 4 | Toxicity: any toxicity grade 1–4 all cycles, Yes (number of patients) ([1]; KDR 1719A>T genotype TA): 9 | Toxicity: any toxicity grade 1–4 all cycles, No (number of patients) ([1]; KDR 1719A>T genotype TT): 5 | Toxicity: any toxicity grade 1–4 all cycles, Yes (number of patients) ([1]; KDR 1719A>T genotype TT): 13 | Toxicity: any toxicity grade 1–4 all cycles, No (number of patients) ([1]; KDR -604T>C genotype CC): 3 | Toxicity: any toxicity grade 1–4 all cycles, Yes (number of patients) ([1]; KDR -604T>C genotype CC): 7 | Toxicity: any toxicity grade 1–4 all cycles, No (number of patients) ([1]; KDR -604T>C genotype CT): 5 | Toxicity: any toxicity grade 1–4 all cycles, Yes (number of patients) ([1]; KDR -604T>C genotype CT): 13 | Toxicity: any toxicity grade 1–4 all cycles, No (number of patients) ([1]; KDR -604T>C genotype TT): 2 | Toxicity: any toxicity grade 1–4 all cycles, Yes (number of patients) ([1]; KDR -604T>C genotype TT): 3 | Any toxicity grade 1–4, patients [1, 5]: 23 (70) n (%) | Any toxicity grade 3 or 4, patients [1, 5]: 3 (9) n (%) | Hypertension grade 1–4, patients [1, 5]: 7 (21) n (%) | Hypertension grade 3 or 4, patients [1, 5]: 2 (6) n (%) | any grade 1–4 toxicity, number of patients ([1]; during all treatment cycles): 23 out of 33 patients | any grade 1–4 toxicity, share of patients ([1]; during all treatment cycles, 33 patients): 70% | AUC(0–12) interpatient variability, % coefficient of variation [2]: 20–150% | Cmax interpatient variability, % coefficient of variation [2]: 20–150% | dose proportionality of pharmacokinetics [2]: dose proportional | substrate of the ABCB1 transporter [3]: weak substrate | Dose normalized AUC, mean ([4]; ABCB1 1236C>T genotype CC, n=9): 7.84 | Dose normalized AUC, mean ([4]; ABCB1 1236C>T genotype CT, n=15): 11.60 | Dose normalized AUC, mean ([4]; ABCB1 1236C>T genotype TT, n=5): 4.82 | Dose normalized AUC, mean ([4]; ABCB1 2677G>A/T genotype GG, n=9): 7.84 | Dose normalized AUC, mean ([4]; ABCB1 2677G>A/T genotype TG, n=15): 11.60 | Dose normalized AUC, mean ([4]; ABCB1 2677G>A/T genotype TT, n=5): 4.82 | Dose normalized AUC, mean ([4]; ABCB1 3435C>T genotype CC, n=7): 7.30 | Dose normalized AUC, mean ([4]; ABCB1 3435C>T genotype CT, n=16): 11.10 | Dose normalized AUC, mean ([4]; ABCB1 3435C>T genotype TT, n=6): 6.65 | Dose normalized AUC, mean ([4]; ABCB1 -129T>C genotype CC, n=1): 11.79 | Dose normalized AUC, mean ([4]; ABCB1 -129T>C genotype TC, n=2): 15.65 | Dose normalized AUC, mean ([4]; ABCB1 -129T>C genotype TT, n=26): 8.67 | Dose normalized AUC, mean ([4]; ABCC1 825T>C genotype TC, n=11): 10.90 | Dose normalized AUC, mean ([4]; ABCC1 825T>C genotype TT, n=18): 8.26 | Dose normalized AUC, mean ([4]; ABCC1 1062T>C genotype CC, n=2): 13.45 | Dose normalized AUC, mean ([4]; ABCC1 1062T>C genotype TC, n=10): 9.95 | Dose normalized AUC, mean ([4]; ABCC1 1062T>C genotype TT, n=17): 8.36 | Dose normalized AUC, mean ([4]; ABCC1 2012G>T genotype GG, n=24): 8.80 | Dose normalized AUC, mean ([4]; ABCC1 2012G>T genotype GT, n=4): 13.46 | Dose normalized AUC, mean ([4]; ABCC1 2012G>T genotype TT, n=1): 3.63 | Dose normalized AUC, mean ([4]; ABCC1 rs129081 genotype CC, n=5): 10.22 | Dose normalized AUC, mean ([4]; ABCC1 rs129081 genotype GC, n=15): 10.44 | Dose normalized AUC, mean ([4]; ABCC1 rs129081 genotype GG, n=9): 6.77 | Dose normalized AUC, mean ([4]; ABCG2 346G>A genotype AG, n=4): 6.00 | Dose normalized AUC, mean ([4]; ABCG2 346G>A genotype GG, n=25): 9.78 | Dose normalized AUC, mean ([4]; ABCG2 421C>A genotype CA, n=6): 10.48 | Dose normalized AUC, mean ([4]; ABCG2 421C>A genotype CC, n=23): 8.95 | Dose normalized AUC(0–12), mean (range) ([4]; oral, cycle 1 day 14 (steady-state), AUC(0–12)/actual dose): 9.26 (0.98–34.60) µg.hr/L per mg of dose
